Published values collected from several papers.
Compare with care: the assays were run in different laboratories.
Target: SRSF protein kinase 3 (SRPK3, Homo sapiens, UniProt Q9UPE1)

CN1CC(Oc2cnc(C#N)cc2-c2ccn3nc(NC(=O)C4CC4)cc3c2)C1
inhibition (enzyme activity, inhibitor; 1 µM): -3%

Cc1ccc(Nc2nccc(N(C)c3ccc4c(C)n(C)nc4c3)n2)cc1S(N)(=O)=O
inhibition (enzyme activity, inhibitor; 10 µM): 3%

Cn1c2c(c3ccccc31)C(C#N)C(C)(C)NC2=O (centres unmarked)
ΔTm (thermal stability, DSF; 10 µM): 0.2 °C

CNC(=O)c1cc(Oc2ccc(NC(=O)Nc3ccc(Cl)c(C(F)(F)F)c3)cc2)ccn1
inhibition (enzyme activity, inhibitor; 10 µM): 60%

CC(C)(C)c1nc(-c2cccc(NS(=O)(=O)c3c(F)cccc3F)c2F)c(-c2ccnc(N)n2)s1
remaining activity (enzyme activity, inhibitor, radiometric; 1 µM): 105%

COc1cc(-c2cn(C3CCc4c(F)cccc4N(CC(F)(F)F)C3=O)nn2)ccc1-n1cnc(C)c1 (centres unmarked)
remaining binding (cell-free assay, competition with immobilised ligand; 1 µM): 100%

CCN(CC)CCNC(=O)c1c(C)[nH]c(/C=C2\C(=O)Nc3ccc(F)cc32)c1C
inhibition (enzyme activity, inhibitor; 0.3 µM): -4%

Cc1cc(NC(=O)c2cccc3cc(-c4cccc5[nH]nc(N)c45)ccc23)ccc1F
activity vs control (enzyme activity, inhibitor; 0.1 µM): 113%

Cn1c2c(c3ccc(Cl)c(Cl)c31)C(C#N)C1(CCNCC1)NC2=O (racemic)
ΔTm (thermal stability, DSF; 10 µM): 1.9 °C

Cc1cc(NC(=O)c2cccc(S(F)(F)(F)(F)F)c2)cc(-n2ccn3nc(-c4cccnc4)cc23)c1
remaining binding (cell-free assay, competition with immobilised ligand; 1 µM): 100%

COc1cc2ncnc(Nc3ccc(Oc4ccccc4)c(C)c3C)c2cc1OC
inhibition (enzyme activity, inhibitor; 1 µM): 5%

Cn1c2c(Cl)c(Cl)ccc2c2cc(N)[nH]c(=O)c21
ΔTm (thermal stability, DSF; 10 µM): 0.3 °C

CC1=C(C#N)[C@@H](c2ccc3[nH]nc(C)c3c2)C(C#N)=C(c2ccc(Cl)cc2)N1
remaining binding (cell-free assay, competition with immobilised ligand; 1 µM): 100%

Nc1ncnc2occ(-c3ccc(NC(=O)Nc4cc(C(F)(F)F)ccc4F)cc3)c12
remaining signal (cell-free assay, inhibitor; 20 µM): 88%

O=C(NS(=O)(=O)c1ccc(NCC2CCOCC2)c([N+](=O)[O-])c1)c1ccc(N2CCN(Cc3ccc(C(F)(F)F)cc3-c3ccc(Cl)cc3)CC2)cc1Oc1cnc2[nH]ccc2c1
remaining binding (cell-free assay, competition with immobilised ligand; 1 µM): 100%

CCOc1cc(-c2nncn2C)ccc1Nc1ncc2cc(C)nc(NCC(C)(C)C)c2n1
inhibition (enzyme activity, inhibitor, FRET; 1 µM): < 15%

CS(=O)(=O)NCC[C@H](NC(=O)c1cncc2c1cnn2-c1ccc(F)cc1)c1ccnc(S(C)(=O)=O)c1
remaining binding (cell-free assay, competition with immobilised ligand; 1 µM): 100%

CC/C(=N\NC(=O)NCc1cccc(O)c1)c1ccc(O)c(C)c1O
inhibition (enzyme activity, inhibitor; 0.1 µM): -2.9%

CC(=O)Nc1c(C(C)=O)c(=O)n(C)c2nc(-c3ccc(Cl)cc3Cl)c(-c3ccc(Cl)cc3)cc12
remaining binding (cell-free assay, competition with immobilised ligand; 1 µM): 100%

CCN(CC)c1ccc(C2=NNC(=O)CC2C)cc1[N+](=O)[O-] (centres unmarked)
remaining activity (enzyme activity, inhibitor; 10 µM): 111%
